We go through 11 compounds from ChEMBL document CHEMBL3861950, “Design, synthesis and evaluation of novel 19F magnetic resonance sensitive protein tyrosine phosphatase inhibitors” (Medchemcomm, 2016).

As usually defined, the IC50 is the concentration at which inhibition is half-maximal.

Assay [1] is described as follows: Inhibition of recombinant Mycobacterium tuberculosis PTPB using pNPP as substrate by spectrophotometric method. The method in brief:
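Recombinant enzyme made in-house. Substrate pNPP in 50 mM 3,3-dimethylglutarate buffer, pH 7.0, with 1 mM EDTA and 150 mM NaCl, at 25 °C, screened in 96-well format. p-Nitrophenol product read at 405 nm. Non-enzymatic pNPP hydrolysis was corrected using a control without enzyme.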

Assay [2] concerns the target T1, Tyrosine-protein phosphatase non-receptor type 11 (Homo sapiens, UniProt Q06124).
T1 sequence (Q06124 whole entry): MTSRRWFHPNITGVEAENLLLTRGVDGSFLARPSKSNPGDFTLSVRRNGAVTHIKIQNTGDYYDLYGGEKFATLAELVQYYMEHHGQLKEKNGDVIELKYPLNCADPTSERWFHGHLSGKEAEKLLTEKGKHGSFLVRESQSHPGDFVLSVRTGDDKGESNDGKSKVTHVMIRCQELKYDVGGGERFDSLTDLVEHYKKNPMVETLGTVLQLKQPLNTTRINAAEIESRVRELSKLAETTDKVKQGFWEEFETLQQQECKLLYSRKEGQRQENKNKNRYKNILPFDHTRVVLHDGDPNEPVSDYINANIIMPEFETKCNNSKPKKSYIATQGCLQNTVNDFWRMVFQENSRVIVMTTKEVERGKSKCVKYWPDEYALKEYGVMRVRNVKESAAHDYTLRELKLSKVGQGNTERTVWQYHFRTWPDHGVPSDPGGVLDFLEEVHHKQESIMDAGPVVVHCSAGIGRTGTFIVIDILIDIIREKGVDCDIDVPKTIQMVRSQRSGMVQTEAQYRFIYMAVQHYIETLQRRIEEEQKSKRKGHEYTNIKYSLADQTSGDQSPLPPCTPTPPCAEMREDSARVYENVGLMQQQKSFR
The assay can be described thus: Inhibition of recombinant SHP2 (unknown origin) using pNPP as substrate by spectrophotometric method. The method in brief:
(§1)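 Recombinant PTP prepared in-house, assayed with pNPP substrate in 50 mM 3,3-dimethylglutarate buffer pH 7.0 containing 1 mM EDTA and 150 mM NaCl at 25 °C, in 96-well format. p-Nitrophenol product was quantified by absorbance at 405 nm. Non-enzymatic pNPP hydrolysis was corrected using a no-enzyme control.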

The target of assay [3] is T2, Tyrosine-protein phosphatase non-receptor type 1 (Homo sapiens, UniProt P18031).
T2 sequence (P18031 whole entry): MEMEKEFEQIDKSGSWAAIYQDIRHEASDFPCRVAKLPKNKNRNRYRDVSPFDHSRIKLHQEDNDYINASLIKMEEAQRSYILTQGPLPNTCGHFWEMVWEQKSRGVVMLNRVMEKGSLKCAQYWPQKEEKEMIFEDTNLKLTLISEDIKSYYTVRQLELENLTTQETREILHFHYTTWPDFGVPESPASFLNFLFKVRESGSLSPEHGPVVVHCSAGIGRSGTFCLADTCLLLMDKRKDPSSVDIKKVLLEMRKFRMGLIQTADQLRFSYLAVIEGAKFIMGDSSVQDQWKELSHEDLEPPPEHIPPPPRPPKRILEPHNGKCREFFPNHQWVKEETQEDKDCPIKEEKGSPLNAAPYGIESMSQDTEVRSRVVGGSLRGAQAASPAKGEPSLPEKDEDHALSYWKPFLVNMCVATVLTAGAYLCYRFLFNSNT
The assay can be described thus: Inhibition of recombinant PTP1B (unknown origin) using pNPP as substrate by spectrophotometric method. The method, boiled down: as §1

Assay [4] has as its target T3, Receptor-type tyrosine-protein phosphatase C (Homo sapiens, UniProt P08575).
T3 sequence (P08575 whole entry): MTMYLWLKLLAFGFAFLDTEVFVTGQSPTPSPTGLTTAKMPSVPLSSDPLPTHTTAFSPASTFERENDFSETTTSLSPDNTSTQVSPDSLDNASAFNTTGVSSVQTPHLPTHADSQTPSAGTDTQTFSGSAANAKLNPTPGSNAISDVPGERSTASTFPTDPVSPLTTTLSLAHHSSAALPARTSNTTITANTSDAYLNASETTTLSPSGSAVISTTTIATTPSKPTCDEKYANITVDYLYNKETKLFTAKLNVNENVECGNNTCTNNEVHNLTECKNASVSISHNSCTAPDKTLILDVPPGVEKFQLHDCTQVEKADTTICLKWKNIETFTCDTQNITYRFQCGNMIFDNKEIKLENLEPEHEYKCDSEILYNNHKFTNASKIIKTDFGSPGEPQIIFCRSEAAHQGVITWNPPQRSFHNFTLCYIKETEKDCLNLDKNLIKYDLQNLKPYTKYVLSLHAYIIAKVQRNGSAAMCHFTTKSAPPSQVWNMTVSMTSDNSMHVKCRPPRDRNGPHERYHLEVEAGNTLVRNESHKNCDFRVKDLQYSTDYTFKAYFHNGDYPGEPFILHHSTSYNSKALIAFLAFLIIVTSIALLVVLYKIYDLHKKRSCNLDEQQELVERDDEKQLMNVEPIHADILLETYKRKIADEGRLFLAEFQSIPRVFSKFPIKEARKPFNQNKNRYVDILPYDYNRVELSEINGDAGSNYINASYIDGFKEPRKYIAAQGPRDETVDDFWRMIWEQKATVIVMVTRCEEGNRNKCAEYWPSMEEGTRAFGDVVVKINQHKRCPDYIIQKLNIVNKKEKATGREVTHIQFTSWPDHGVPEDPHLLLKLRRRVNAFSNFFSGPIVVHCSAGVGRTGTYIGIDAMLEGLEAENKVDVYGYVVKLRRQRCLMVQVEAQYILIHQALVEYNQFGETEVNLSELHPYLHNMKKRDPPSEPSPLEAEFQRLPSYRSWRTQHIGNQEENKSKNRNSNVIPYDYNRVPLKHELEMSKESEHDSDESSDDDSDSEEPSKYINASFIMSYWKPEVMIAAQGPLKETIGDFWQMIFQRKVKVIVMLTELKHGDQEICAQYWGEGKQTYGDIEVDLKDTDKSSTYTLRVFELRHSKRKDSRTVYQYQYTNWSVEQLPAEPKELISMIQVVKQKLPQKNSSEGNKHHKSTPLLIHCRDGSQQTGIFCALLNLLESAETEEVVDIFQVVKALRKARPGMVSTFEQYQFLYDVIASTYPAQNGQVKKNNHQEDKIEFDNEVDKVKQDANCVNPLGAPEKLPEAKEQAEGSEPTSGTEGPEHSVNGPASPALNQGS
The assay can be described thus: Inhibition of recombinant CD45 (unknown origin) using pNPP as substrate by spectrophotometric method. The method, boiled down: as §1

Assay [5] concerns the target T4, Tyrosine-protein phosphatase non-receptor type 22 (Homo sapiens, UniProt Q9Y2R2).
T4 sequence (Q9Y2R2 whole entry): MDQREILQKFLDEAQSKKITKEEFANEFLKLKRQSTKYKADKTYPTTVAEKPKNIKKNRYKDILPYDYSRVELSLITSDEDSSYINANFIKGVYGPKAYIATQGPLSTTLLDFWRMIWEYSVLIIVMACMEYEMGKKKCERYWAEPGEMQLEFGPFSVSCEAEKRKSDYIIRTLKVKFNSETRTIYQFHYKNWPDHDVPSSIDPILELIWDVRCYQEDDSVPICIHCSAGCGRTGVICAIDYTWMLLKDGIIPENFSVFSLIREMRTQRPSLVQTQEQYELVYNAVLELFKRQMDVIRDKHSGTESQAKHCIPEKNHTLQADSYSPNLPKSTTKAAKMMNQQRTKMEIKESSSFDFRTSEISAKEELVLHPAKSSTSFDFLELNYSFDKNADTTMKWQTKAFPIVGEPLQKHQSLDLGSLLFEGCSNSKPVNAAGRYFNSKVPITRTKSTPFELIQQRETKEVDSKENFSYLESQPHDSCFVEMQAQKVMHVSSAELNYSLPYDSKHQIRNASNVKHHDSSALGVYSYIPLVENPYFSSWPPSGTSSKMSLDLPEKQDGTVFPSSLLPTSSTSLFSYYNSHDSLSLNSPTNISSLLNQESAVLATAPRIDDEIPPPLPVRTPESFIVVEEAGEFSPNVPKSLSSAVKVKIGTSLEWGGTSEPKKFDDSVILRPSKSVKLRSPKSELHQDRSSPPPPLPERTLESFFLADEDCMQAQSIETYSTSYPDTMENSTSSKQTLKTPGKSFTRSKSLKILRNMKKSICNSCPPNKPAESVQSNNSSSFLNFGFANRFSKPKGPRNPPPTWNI
The assay can be described thus: Inhibition of recombinant LYP (unknown origin) using pNPP as substrate by spectrophotometric method. The method, boiled down: as §1

Assay [6] addresses Tyrosine-protein phosphatase non-receptor type 13 (Homo sapiens, UniProt Q12923). The assay can be described thus: Inhibition of recombinant FAP1 (unknown origin) using pNPP as substrate by spectrophotometric method. The method, boiled down: as §1

Tyrosine-protein phosphatase non-receptor type 13, sequence (Q12923 whole entry): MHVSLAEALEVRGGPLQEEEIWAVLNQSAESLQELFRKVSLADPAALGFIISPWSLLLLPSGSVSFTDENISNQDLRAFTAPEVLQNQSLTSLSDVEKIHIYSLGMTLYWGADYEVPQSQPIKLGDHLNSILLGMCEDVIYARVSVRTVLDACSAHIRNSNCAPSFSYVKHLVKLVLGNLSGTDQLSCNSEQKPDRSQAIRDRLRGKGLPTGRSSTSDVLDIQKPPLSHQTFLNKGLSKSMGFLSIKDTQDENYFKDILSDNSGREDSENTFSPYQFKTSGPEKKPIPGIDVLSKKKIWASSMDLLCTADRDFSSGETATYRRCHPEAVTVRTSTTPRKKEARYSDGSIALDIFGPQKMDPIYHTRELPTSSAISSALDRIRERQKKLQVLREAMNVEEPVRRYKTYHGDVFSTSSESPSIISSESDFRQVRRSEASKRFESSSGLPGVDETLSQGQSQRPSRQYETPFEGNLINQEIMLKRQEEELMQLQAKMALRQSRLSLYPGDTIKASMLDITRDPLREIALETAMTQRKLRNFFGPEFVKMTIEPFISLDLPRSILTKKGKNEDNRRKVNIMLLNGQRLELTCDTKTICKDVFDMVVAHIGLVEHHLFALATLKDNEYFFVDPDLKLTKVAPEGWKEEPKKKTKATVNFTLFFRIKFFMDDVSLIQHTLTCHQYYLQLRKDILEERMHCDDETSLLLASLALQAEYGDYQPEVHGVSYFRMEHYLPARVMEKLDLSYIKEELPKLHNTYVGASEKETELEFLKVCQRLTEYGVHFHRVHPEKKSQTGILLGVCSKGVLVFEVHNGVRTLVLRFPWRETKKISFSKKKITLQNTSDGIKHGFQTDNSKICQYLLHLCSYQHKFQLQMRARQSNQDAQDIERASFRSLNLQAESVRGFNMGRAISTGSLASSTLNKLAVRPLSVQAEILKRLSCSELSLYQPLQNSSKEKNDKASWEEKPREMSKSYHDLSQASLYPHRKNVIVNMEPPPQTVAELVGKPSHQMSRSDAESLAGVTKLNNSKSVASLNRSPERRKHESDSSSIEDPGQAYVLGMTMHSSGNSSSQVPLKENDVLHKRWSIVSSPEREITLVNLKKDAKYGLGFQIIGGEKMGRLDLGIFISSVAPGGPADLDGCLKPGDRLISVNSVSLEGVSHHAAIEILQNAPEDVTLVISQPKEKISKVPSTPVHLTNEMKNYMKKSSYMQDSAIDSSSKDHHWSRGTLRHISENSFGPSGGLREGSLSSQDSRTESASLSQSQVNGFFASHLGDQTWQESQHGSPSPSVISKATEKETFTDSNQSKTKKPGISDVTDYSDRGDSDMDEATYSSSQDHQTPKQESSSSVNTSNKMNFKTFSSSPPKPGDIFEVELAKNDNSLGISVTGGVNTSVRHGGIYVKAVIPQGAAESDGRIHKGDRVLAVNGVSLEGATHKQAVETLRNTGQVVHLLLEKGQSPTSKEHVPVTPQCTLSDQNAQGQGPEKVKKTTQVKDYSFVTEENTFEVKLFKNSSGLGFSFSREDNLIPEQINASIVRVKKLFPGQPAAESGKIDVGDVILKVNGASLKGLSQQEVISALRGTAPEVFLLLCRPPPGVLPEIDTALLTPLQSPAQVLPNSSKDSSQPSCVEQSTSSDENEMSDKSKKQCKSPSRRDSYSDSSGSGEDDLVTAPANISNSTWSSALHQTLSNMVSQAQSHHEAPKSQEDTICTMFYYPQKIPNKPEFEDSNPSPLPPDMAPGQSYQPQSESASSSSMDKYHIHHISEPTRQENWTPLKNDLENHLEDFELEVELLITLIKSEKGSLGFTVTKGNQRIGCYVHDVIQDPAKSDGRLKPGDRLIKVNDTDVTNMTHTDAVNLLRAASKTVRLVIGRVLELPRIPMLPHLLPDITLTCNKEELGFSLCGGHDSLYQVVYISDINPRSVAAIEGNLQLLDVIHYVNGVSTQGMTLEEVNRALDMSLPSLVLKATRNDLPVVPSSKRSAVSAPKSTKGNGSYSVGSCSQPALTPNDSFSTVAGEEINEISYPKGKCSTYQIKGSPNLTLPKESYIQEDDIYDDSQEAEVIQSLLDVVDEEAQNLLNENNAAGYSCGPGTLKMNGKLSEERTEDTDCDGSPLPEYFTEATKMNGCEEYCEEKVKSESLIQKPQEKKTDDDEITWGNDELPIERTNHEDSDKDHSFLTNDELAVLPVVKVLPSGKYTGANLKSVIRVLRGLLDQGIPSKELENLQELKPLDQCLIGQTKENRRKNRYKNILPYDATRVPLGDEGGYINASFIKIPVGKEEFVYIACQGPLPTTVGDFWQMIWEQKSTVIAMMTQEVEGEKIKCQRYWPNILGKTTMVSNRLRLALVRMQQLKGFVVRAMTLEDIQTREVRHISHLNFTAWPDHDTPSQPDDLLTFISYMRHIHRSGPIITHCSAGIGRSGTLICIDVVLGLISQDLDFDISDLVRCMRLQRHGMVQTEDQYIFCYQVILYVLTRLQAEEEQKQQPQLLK

In the case of `O=C(COc1ccc2cc(C(O)(C(F)(F)F)C(F)(F)F)c(O)cc2c1)N(c1ccccc1)c1ccccc1`, the half-inhibitory concentration (IC50) in assay [1] is > 20 µM; in assay [2], 19.5 µM; in assay [3], > 20 µM; in assay [4], 14.9 µM; in assay [5] it was 20.6 µM; in assay [6], 12.4 µM.
`O=C(COc1ccc2cc(C(O)(C(F)(F)F)C(F)(F)F)c(O)cc2c1)NC12CC3CC(CC(C3)C1)C2`: the IC50 in assay [1] was > 20 µM; in assay [2] it was 9 µM; in assay [3], 14.7 µM; in assay [4], 7.6 µM; in assay [5] it was 10.1 µM; in assay [6], 7.4 µM.
On to `Cc1ccc(O)c(C(O)(C(F)(F)F)C(F)(F)F)c1`, for which the IC50 in assay [1] is 180 µM; in assay [2], 202 µM; in assay [3] it was 360 µM; in assay [4] it was 207 µM; in assay [5] it was 303 µM; in assay [6], 454 µM.
As for `Oc1ccc(-c2ccccc2)cc1C(O)(C(F)(F)F)C(F)(F)F`, the IC50 is 351 µM in assay [1]; 392 µM in assay [2]; > 500 µM in assay [3]; > 500 µM in assay [4]; > 500 µM in assay [5]; > 500 µM in assay [6].
As to `O=C(COc1ccc2cc(C(O)(C(F)(F)F)C(F)(F)F)c(O)cc2c1)Nc1ccc(N2CCOCC2)cc1`, the IC50 in assay [1], in assay [2], in assay [3], in assay [4], in assay [5] and in assay [6] was > 20 µM throughout.
In the case of `O=C(COc1ccc2cc(C(O)(C(F)(F)F)C(F)(F)F)c(O)cc2c1)NC1CC1`, the IC50 in assay [1], in assay [2], in assay [3], in assay [4], in assay [5] and in assay [6] was > 20 µM in each case.
Regarding `Oc1c(-c2ccccc2)cccc1C(O)(C(F)(F)F)C(F)(F)F`, the IC50 in assay [1] amounted to 148 µM; in assay [2], 136 µM; in assay [3], 422 µM; in assay [4], 157 µM; in assay [5], 268 µM; in assay [6] it was 449 µM.
`CCN(CC)C(=O)COc1ccc2cc(C(O)(C(F)(F)F)C(F)(F)F)c(O)cc2c1`: the IC50 in assay [1], in assay [2], in assay [3], in assay [4], in assay [5] and in assay [6] was > 20 µM in each case.
With `O=C(COc1ccc2cc(C(O)(C(F)(F)F)C(F)(F)F)c(O)cc2c1)Nc1cccc2ccccc12`, the IC50 in assay [1] is 4.7 µM; in assay [2], > 20 µM; in assay [3], > 20 µM; in assay [4] it was 29.1 µM; in assay [5], > 20 µM; in assay [6], > 20 µM.
In the case of `Oc1cc(-c2ccccc2)ccc1C(O)(C(F)(F)F)C(F)(F)F`, the IC50 in assay [1], in assay [2], in assay [3], in assay [4], in assay [5] and in assay [6] was > 500 µM throughout.
As for `O=C(COc1ccc2cc(C(O)(C(F)(F)F)C(F)(F)F)c(O)cc2c1)NC1c2ccccc2-c2ccccc21`, the IC50 in assay [1] is 9.4 µM; in assay [2], 6.9 µM; in assay [3], 13.8 µM; in assay [4], 6.6 µM; in assay [5], 7.5 µM; in assay [6], 5.6 µM.
